Assay [1] concerns the target Ribosomal protein S6 kinase alpha-3 (Homo sapiens) (UniProt P51812). In words: Inhibition of RSK2 domain2 Lys2 labeling site harbouring TVEYLHAQGVVHRDLKPSNILYVDESGNPESIR in human Huh-7 cell lysate at 1 uM by KiNativ Profiling analysis relative to control. The format is subcellular.
In assay [2] the target is Mitogen-activated protein kinase kinase kinase 4 (Homo sapiens) (UniProt Q9Y6R4). As to the kind of experiment: Inhibition of MAP3K4 Lys2 labeling site in human A-375 cells at 5 uM by KiNativ Profiling analysis relative to control. The format is cell-based.
Assay [3] has as its target Ribosomal protein S6 kinase alpha-2 (Homo sapiens) (UniProt Q15349). In words: Inhibition of RSK3 domain1 Lys2 labeling site in human A-375 cells at 5 uM by KiNativ Profiling analysis relative to control. The format is cell-based. The essentials: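 Live A375 melanoma cells treated with compound at 5 or 0.5 μM, then lysed. Lysate kinases were labeled with a lysine-reactive ATP or ADP-biotin probe. Inhibition was read as protection of labeling sites from the probe.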

Assay [4] has as its target Ephrin type-A receptor 8 (Homo sapiens) (UniProt P29322). As to the kind of experiment: Inhibition of EPHA8 (unknown origin) at 1 uM by Ambit Kinomescan binding assay relative to control; values are per cent of control.
Assay [5] has as its target Phosphatidylinositol 4,5-bisphosphate 3-kinase catalytic subunit gamma isoform (Homo sapiens) (UniProt P48736). In words: Inhibition of PIK3CG (unknown origin) at 1 uM by Ambit Kinomescan binding assay relative to control; values are per cent of control.
Assay [6] deals with T1, Mitogen-activated protein kinase kinase kinase 3 (Homo sapiens) (UniProt Q99759).
T1 sequence (whole entry): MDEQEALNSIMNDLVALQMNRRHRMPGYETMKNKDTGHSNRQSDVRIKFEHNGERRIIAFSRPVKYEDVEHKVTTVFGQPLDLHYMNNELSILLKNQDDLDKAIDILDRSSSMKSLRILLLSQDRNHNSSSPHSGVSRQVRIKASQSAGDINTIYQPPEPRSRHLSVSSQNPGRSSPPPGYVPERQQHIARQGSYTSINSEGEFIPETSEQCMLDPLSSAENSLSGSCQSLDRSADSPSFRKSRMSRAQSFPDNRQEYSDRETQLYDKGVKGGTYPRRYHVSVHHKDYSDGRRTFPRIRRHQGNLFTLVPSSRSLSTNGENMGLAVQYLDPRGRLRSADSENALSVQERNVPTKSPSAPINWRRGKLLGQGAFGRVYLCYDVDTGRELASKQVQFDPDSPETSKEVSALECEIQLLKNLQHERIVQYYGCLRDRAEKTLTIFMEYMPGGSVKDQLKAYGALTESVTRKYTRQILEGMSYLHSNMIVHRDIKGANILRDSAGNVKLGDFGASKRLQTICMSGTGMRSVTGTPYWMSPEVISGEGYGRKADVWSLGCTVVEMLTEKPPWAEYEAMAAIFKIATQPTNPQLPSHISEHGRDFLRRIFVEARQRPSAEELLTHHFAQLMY
In words: Inhibition of MAP3K3 (unknown origin) at 10 uM by Ambit Kinomescan binding assay relative to control.

The target of assay [7] is Serine/threonine-protein kinase PAK 2 (Homo sapiens) (UniProt Q13177). In words: Inhibition of PAK2 (unknown origin) at 10 uM by Ambit Kinomescan binding assay.
Chain of Serine/threonine-protein kinase PAK 2 (Homo sapiens) (Q13177 whole entry, the tested form may be a part): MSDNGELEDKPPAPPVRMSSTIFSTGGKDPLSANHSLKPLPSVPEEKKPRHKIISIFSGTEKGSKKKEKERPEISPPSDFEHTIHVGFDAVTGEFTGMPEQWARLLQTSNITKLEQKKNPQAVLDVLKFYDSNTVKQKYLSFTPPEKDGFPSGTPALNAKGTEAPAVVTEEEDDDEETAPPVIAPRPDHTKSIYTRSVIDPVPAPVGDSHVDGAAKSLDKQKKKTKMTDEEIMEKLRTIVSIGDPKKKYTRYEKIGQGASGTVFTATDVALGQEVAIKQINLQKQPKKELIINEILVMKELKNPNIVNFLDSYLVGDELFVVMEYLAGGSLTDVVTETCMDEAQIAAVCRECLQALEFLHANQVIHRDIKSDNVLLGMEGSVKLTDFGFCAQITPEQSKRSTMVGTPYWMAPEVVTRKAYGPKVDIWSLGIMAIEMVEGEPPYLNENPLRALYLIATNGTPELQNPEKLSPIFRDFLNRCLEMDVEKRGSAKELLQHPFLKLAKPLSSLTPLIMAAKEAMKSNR
The target of assay [8] is Ribosomal protein S6 kinase alpha-5 (Homo sapiens) (UniProt O75582). In words: Inhibition of C-terminal RPS6KA5 kinase domain 2 (unknown origin) at 10 uM by Ambit Kinomescan binding assay.
The target in assay [9] is Serine/threonine-protein kinase 10 (Homo sapiens) (UniProt O94804). In words: Inhibition of LOK Lys1 labeling site harbouring ETGALAAAKVIETK in human A-375 cells at 5 uM by KiNativ Profiling analysis relative to control. The class given is cell-based.
Chain of Serine/threonine-protein kinase 10 (Homo sapiens) (O94804 whole entry, looked up): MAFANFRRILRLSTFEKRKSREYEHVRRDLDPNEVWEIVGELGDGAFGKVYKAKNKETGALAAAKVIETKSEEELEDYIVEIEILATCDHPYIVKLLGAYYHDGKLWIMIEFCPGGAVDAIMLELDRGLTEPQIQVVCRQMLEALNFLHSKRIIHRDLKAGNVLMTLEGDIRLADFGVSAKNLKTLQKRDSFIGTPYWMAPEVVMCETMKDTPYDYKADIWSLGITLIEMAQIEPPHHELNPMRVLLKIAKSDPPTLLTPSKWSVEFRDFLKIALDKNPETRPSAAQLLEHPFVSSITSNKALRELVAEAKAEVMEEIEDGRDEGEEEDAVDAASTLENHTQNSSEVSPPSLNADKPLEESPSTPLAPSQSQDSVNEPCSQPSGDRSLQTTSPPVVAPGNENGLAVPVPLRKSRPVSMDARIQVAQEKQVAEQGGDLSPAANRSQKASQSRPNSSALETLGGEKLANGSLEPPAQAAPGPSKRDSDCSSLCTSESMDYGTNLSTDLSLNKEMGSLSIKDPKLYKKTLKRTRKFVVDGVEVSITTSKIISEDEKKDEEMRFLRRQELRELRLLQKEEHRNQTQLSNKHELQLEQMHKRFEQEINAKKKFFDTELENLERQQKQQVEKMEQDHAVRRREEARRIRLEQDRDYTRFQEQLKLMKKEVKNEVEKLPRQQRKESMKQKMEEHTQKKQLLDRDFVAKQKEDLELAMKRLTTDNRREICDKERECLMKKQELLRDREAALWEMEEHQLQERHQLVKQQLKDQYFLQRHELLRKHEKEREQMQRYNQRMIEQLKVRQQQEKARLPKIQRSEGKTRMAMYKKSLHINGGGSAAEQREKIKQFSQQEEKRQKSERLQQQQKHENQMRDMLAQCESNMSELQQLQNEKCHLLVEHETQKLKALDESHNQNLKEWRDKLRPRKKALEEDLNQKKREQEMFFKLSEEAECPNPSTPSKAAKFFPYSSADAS
The target in assay [10] is Cyclin-dependent kinase 16 (Homo sapiens) (UniProt Q00536). In words: Inhibition of PFTAIRE1 Lys2 labeling site in human A-375 cells at 0.5 uM by KiNativ Profiling analysis relative to control. The class given is cell-based.
Chain of Cyclin-dependent kinase 16 (Homo sapiens) (Q00536 whole entry): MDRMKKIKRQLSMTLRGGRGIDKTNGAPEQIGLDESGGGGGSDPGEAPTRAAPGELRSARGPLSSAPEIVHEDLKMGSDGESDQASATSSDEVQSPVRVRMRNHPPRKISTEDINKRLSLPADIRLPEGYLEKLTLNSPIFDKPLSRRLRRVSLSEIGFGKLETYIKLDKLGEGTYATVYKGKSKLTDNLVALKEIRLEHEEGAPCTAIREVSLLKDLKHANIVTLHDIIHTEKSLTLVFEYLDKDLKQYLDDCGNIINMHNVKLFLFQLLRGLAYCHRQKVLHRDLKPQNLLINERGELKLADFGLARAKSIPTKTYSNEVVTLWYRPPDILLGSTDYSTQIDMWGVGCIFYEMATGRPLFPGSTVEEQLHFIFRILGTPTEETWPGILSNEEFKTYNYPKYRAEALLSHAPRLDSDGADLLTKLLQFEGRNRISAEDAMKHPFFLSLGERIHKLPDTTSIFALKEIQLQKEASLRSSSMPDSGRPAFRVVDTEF
Assay [11] has as its target Cyclin-dependent kinase 1 (Homo sapiens) (UniProt P06493). In words: Inhibition of CDC2 K2 labeling site harbouring DLKPQNLLIDDKGTIK in human Huh-7 cells at 10 uM by KiNativ Profiling analysis relative to control. The class given is cell-based.
For assay [12], the target named is T2, Dual specificity mitogen-activated protein kinase kinase 6 (Homo sapiens) (UniProt P52564).
T2 sequence (whole entry): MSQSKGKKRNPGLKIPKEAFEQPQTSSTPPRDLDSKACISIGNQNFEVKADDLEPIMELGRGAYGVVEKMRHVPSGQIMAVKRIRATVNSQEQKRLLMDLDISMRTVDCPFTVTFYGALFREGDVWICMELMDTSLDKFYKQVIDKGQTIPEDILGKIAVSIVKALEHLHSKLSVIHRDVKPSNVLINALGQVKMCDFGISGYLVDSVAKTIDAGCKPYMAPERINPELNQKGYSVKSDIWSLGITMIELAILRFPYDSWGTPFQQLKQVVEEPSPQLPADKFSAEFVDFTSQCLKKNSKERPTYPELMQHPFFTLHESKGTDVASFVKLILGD
In words: Inhibition of MAP2K6 K1 labeling site in human Huh-7 cells at 10 uM by KiNativ Profiling analysis relative to control. The format is cell-based.

Assay [13] deals with DNA-dependent protein kinase catalytic subunit (Homo sapiens) (UniProt P78527). In words: Inhibition of PRKDC ATP labeling site harbouring KGGSWIQEINVAEK in human Huh-7 cells at 10 uM by KiNativ Profiling analysis relative to control. The format is cell-based.

The structures appear in SMILES notation. The source made the active and inactive calls. The calls are words filed in the database; no cut-off is given here.

Chain of Ribosomal protein S6 kinase alpha-2 (Homo sapiens) (Q15349 whole entry, the tested form may be a part): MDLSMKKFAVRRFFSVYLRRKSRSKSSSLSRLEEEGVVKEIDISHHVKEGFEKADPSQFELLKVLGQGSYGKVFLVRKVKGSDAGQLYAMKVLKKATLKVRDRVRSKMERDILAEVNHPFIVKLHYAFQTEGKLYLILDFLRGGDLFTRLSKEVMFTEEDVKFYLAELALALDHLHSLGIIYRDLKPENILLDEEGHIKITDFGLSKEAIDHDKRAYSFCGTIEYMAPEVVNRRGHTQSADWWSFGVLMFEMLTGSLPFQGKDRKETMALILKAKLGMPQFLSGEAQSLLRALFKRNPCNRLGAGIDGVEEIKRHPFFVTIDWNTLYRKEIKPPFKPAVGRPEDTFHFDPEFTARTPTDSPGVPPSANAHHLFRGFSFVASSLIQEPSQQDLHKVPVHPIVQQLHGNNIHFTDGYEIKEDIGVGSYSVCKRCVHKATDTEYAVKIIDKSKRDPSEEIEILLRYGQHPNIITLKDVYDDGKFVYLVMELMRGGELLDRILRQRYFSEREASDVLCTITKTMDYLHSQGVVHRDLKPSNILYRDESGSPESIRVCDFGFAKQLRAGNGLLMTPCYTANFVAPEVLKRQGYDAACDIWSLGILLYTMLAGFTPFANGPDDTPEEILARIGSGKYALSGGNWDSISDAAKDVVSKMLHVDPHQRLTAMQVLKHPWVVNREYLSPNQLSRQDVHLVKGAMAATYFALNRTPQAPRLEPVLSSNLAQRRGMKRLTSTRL
Chain of Ephrin type-A receptor 8 (Homo sapiens) (P29322 whole entry, canonical isoform): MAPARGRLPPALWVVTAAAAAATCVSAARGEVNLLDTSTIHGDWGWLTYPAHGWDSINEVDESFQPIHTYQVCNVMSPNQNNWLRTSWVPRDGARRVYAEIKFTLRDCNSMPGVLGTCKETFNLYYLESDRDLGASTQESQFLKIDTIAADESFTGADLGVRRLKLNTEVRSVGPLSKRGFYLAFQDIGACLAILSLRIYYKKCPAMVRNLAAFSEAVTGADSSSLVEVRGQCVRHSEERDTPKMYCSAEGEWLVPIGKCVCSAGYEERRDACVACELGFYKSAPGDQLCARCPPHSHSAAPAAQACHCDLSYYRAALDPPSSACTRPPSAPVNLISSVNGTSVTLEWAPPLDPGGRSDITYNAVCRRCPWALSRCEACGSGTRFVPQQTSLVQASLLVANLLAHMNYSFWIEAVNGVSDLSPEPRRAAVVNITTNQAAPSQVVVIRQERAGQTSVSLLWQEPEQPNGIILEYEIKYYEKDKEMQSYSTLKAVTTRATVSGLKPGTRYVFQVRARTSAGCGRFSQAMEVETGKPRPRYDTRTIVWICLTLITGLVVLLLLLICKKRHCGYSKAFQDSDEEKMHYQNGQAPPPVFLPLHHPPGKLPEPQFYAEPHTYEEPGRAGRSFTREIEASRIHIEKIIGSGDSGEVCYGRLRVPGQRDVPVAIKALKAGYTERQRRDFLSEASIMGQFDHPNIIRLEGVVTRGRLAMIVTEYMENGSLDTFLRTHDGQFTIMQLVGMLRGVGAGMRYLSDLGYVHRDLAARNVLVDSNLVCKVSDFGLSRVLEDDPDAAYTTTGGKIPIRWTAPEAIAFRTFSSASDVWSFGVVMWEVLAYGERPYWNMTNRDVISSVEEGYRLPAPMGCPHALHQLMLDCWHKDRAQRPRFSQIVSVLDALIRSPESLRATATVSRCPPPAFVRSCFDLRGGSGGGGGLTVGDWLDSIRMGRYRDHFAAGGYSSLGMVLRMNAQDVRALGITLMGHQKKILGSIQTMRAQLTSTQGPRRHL
Chain of Phosphatidylinositol 4,5-bisphosphate 3-kinase catalytic subunit gamma isoform (Homo sapiens) (P48736 whole entry, looked up, canonical isoform): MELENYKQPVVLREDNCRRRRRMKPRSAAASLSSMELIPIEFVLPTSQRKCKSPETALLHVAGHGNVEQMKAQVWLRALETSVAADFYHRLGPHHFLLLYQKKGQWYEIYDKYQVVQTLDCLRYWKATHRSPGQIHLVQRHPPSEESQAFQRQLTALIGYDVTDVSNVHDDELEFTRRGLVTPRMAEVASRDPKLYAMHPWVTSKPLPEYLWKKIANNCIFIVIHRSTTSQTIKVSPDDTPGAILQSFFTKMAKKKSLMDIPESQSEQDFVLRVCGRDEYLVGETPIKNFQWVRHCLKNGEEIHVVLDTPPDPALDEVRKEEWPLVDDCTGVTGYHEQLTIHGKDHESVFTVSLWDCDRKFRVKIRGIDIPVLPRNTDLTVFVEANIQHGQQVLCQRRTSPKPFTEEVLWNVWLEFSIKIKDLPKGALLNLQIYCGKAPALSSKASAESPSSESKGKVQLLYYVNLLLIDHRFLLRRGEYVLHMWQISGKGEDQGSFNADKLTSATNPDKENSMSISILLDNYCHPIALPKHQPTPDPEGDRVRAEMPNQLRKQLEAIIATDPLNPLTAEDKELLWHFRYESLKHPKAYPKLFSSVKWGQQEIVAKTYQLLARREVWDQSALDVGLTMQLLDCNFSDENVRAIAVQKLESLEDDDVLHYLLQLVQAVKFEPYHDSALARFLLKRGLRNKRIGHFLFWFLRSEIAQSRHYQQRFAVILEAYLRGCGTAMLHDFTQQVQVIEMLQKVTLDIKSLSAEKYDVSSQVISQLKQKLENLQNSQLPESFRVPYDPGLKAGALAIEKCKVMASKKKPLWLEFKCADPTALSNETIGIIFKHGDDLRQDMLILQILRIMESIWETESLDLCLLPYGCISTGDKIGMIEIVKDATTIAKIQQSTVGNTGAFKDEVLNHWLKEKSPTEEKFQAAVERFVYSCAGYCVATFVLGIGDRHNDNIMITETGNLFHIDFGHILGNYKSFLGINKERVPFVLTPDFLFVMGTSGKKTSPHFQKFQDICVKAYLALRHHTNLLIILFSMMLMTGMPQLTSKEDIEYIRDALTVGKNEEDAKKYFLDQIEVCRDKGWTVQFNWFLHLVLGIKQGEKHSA

Usually inhibition stands for the drop in the measured response relative to a control, in per cent. As to `CNc1cc(Oc2cc(C(=O)Nc3cc(N4CCN(C)CC4)cc(C(F)(F)F)c3)ccc2C)ncn1`, the inhibition in assay [1] was 11.6%.

One may read the residual activity as the share of the control activity or signal that is left under treatment. `CCN1CCN(Cc2ccc(NC(=O)c3ccc(C)c(/C=C/c4cnc5[nH]ccc5c4OC)c3)cc2C(F)(F)F)CC1`: the results for the inhibition in assay [2] and in [3] were 14.2% and 16.5%, respectively. Further, the residual activity was found to be 0.35% in [4] and 100% in [5].

Regarding `CCN1CCN(Cc2ccc(NC(=O)c3ccc(C)c(Oc4ccnc5[nH]ccc45)c3)cc2C(F)(F)F)CC1`, the inhibition in [6] was 12%; in [9] it was 82.3%; in assay [10] it was 33.6%; in [11] it was -1.7%; in assay [12], 5.5%; in assay [13], 0.2%. Besides, the inhibition result in [7] and in assay [8] was “inactive” in each case.

The values are drawn from ChEMBL document CHEMBL5696442, “Discovery of type II inhibitors of TGFβ-activated kinase 1 (TAK1) and mitogen-activated protein kinase kinase kinase kinase 2 (MAP4K2)” (J Med Chem, 2015).
